According to ChEMBL document CHEMBL4689842, “EUbOPEN Chemogenomics Library wave 1” (2021):

Tested on: HEK-293T
Experiment: Multiplex assay against HEK293T;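 as to Population Tubulin-Different-Phenotype (%): share of the cells with healthy nuclei that show this phenotype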
Assay type: toxicity, cell-based
Conditions: human
How it was run: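 Live cells carried four stains from seeding: Hoechst33342, BioTracker Green Microtubule Cytoskeleton Dye, MitoTracker Red and Annexin V Alexa Fluor 680. They were imaged on a CQ1 microscope at 37°C and 5% CO2 after compound addition. Using CellPathfinder machine-learning gating, cells were split into Hoechst high-intensity objects or normal cells, normal cells into healthy, pyknosed or fragmented nuclei, and pyknosed cells into mitotic or apoptotic; tubulin, mitochondrial-mass and membrane-permeability phenotypes are per cents of healthy-nucleus cells.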

[1] = 12 h, 1 µM, compound concentration 1 uM, replicate 1
[2] = 12 h, 1 µM, compound concentration 1 uM, replicate 2
[3] = 12 h, 10 µM, compound concentration 10 uM, replicate 1
[4] = 12 h, 10 µM, compound concentration 10 uM, replicate 2
[5] = 24 h, 1 µM, compound concentration 1 uM, replicate 1
[6] = 24 h, 1 µM, compound concentration 1 uM, replicate 2
[7] = 24 h, 10 µM, compound concentration 10 uM, replicate 1
[8] = 24 h, 10 µM, compound concentration 10 uM, replicate 2

With `CCOc1cc(N2CCC(O)CC2)ccc1Nc1ncc2c(n1)N(C1CCCC1)CCC(=O)N2C` the “Population Apoptotic (%)” value [1] was 17%, the “Population Fragmented Nuclei (%)” value [1] was 18% and the “Population Healthy Nuclei (%)” value [1] was 58%. For the same compound, the “Population Hoechst High Intensity Objects (%)” value [1] was 13%, the “Population Membrane Permeable-Phenotype (%)” value [1] was 3% and the “Population Mitochondria Different-Phenotype (%)” value [1] was 5%. The “Population Mitotic Cells (%)” value [1] was 82%, the “Population Normal (%)” value [1] was 86% and the “Population Pyknosed Nuclei (%)” value [1] was 22%. For the same compound, the “Population Tubulin-Different-Phenotype (%)” value [1] was 3%, the “Total Cell Count” value [1] was 614 and the “Population Apoptotic (%)” value [2] was 4%. The “Population Fragmented Nuclei (%)” value [2] was 6%, the “Population Healthy Nuclei (%)” value [2] was 87% and the “Population Hoechst High Intensity Objects (%)” value [2] was 2%. For the same compound, the “Population Membrane Permeable-Phenotype (%)” value [2] was 1%, the “Population Mitochondria Different-Phenotype (%)” value [2] was 15% and the “Population Mitotic Cells (%)” value [2] was 95%. For the same compound, the “Population Normal (%)” value [2] was 97%, the “Population Pyknosed Nuclei (%)” value [2] was 5% and the “Population Tubulin-Different-Phenotype (%)” value [2] was 5%. For the same compound, the “Total Cell Count” value [2] was 1724, the “Population Apoptotic (%)” value [3] was 14% and the “Population Fragmented Nuclei (%)” value [3] was 18%. The “Population Healthy Nuclei (%)” value [3] was 62%, the “Population Hoechst High Intensity Objects (%)” value [3] was 13% and the “Population Membrane Permeable-Phenotype (%)” value [3] was 4%. For the same compound, the “Population Mitochondria Different-Phenotype (%)” value [3] was 5%, the “Population Mitotic Cells (%)” value [3] was 85% and the “Population Normal (%)” value [3] was 86%. For the same compound, the “Population Pyknosed Nuclei (%)” value [3] was 19%, the “Population Tubulin-Different-Phenotype (%)” value [3] was 4% and the “Total Cell Count” value [3] was 550. For the same compound, the “Population Apoptotic (%)” value [4] was 8%, the “Population Fragmented Nuclei (%)” value [4] was 9% and the “Population Healthy Nuclei (%)” value [4] was 86%. The “Population Hoechst High Intensity Objects (%)” value [4] was 1%, the “Population Membrane Permeable-Phenotype (%)” value [4] was 0% and the “Population Mitotic Cells (%)” value [4] was 92%. The “Population Normal (%)” value [4] was 98%, the “Population Pyknosed Nuclei (%)” value [4] was 4% and the “Population Tubulin-Different-Phenotype (%)” value [4] was 2%. For the same compound, the “Total Cell Count” value [4] was 1779, the “Population Apoptotic (%)” value [5] was 19% and the “Population Fragmented Nuclei (%)” value [5] was 16%. For the same compound, the “Population Healthy Nuclei (%)” value [5] was 73%, the “Population Hoechst High Intensity Objects (%)” value [5] was 7% and the “Population Membrane Permeable-Phenotype (%)” value [5] was 2%. For the same compound, the “Population Mitochondria Different-Phenotype (%)” value [5] was 4%, the “Population Mitotic Cells (%)” value [5] was 80% and the “Population Normal (%)” value [5] was 92%. For the same compound, the “Population Pyknosed Nuclei (%)” value [5] was 9%, the “Population Tubulin-Different-Phenotype (%)” value [5] was 3% and the “Total Cell Count” value [5] was 619. For the same compound, the “Population Apoptotic (%)” value [6] was 4%, the “Population Fragmented Nuclei (%)” value [6] was 26% and the “Population Healthy Nuclei (%)” value [6] was 72%. The “Population Hoechst High Intensity Objects (%)” value [6] was 3%, the “Population Membrane Permeable-Phenotype (%)” value [6] was 0% and the “Population Mitochondria Different-Phenotype (%)” value [6] was 3%. The “Population Mitotic Cells (%)” value [6] was 95%, the “Population Normal (%)” value [6] was 96% and the “Population Pyknosed Nuclei (%)” value [6] was 1%. The “Population Tubulin-Different-Phenotype (%)” value [6] was 1%, the “Total Cell Count” value [6] was 2649 and the “Population Apoptotic (%)” value [7] was 19%. For the same compound, the “Population Fragmented Nuclei (%)” value [7] was 13%, the “Population Healthy Nuclei (%)” value [7] was 76% and the “Population Hoechst High Intensity Objects (%)” value [7] was 6%. The “Population Membrane Permeable-Phenotype (%)” value [7] was 8%, the “Population Mitochondria Different-Phenotype (%)” value [7] was 5% and the “Population Mitotic Cells (%)” value [7] was 80%. For the same compound, the “Population Normal (%)” value [7] was 93%, the “Population Pyknosed Nuclei (%)” value [7] was 9% and the “Population Tubulin-Different-Phenotype (%)” value [7] was 2%. The “Total Cell Count” value [7] was 597, the “Population Apoptotic (%)” value [8] was 0% and the “Population Fragmented Nuclei (%)” value [8] was 27%. The “Population Healthy Nuclei (%)” value [8] was 70%, the “Population Hoechst High Intensity Objects (%)” value [8] was 3% and the “Population Membrane Permeable-Phenotype (%)” value [8] was 2%. For the same compound, the “Population Mitochondria Different-Phenotype (%)” value [8] was 0%, the “Population Mitotic Cells (%)” value [8] was 100% and the “Population Normal (%)” value [8] was 96%. The “Population Pyknosed Nuclei (%)” value [8] was 1% and the “Total Cell Count” value [8] was 3112.
